SMILES strings stand for the structures. pIC50: −log10 of the molar value. The source made the active and inactive calls. The rule behind the calls is not given here.

Usually inhibition stands for the drop in the measured response relative to a control, in per cent. Lower therefore signals little suppression. For orientation: pIC50 means the IC50 on a negative log10 scale, so that one unit is a factor of ten. A lower pIC50 goes with a large IC50. By Emax is commonly meant the size of the effect at its maximum, as opposed to the concentration needed.

Assay [1] has as its system Rattus norvegicus. The assay is described as follows: Antiinflammatory activity against carrageenan-induced edema in Sprague-Dawley rat assessed as right hind paw volume at 20 mg/kg, po administered 4 hrs post challenge measured after 60 mins. The assay is classed as functional. The procedure, abridged: (§1)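 Rats received intraplantar carrageenan. Right hind paw volume was measured 4 h after the carrageenan injection and compared with saline/carrageenan-treated controls. Oral dosing in CMC vehicle; volume recorded at 60 min after treatment.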
A general note: The carrageenan paw model is a standard test of acute inflammation.

Assay [2] relates to Rattus norvegicus. The assay is described as follows: Antiinflammatory activity against carrageenan-induced edema in Sprague-Dawley rat assessed as right hind paw volume at 40 mg/kg, po administered 4 hrs post challenge measured after 60 mins. The assay is classed as functional. The procedure, abridged:
as §1

The target of assay [3] is T1, Prostaglandin G/H synthase 1 (Mus musculus) (UniProt P22437).
T1 sequence (whole entry): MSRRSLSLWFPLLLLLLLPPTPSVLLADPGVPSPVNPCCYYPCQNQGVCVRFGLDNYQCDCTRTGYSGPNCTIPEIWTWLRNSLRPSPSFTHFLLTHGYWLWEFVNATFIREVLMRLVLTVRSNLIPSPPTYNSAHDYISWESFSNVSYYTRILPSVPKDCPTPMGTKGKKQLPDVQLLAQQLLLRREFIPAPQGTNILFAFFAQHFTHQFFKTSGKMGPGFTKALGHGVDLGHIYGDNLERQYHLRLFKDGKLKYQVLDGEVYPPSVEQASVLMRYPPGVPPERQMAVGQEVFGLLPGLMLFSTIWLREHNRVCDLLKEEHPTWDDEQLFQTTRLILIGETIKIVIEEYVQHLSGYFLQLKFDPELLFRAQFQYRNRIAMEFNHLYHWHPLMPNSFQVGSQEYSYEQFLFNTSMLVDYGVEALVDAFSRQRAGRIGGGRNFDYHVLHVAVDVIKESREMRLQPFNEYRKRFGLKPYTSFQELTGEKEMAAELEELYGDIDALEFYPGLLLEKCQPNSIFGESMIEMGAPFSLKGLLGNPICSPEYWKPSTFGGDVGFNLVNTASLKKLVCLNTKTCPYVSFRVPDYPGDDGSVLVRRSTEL
The assay is described as follows: Inhibition of COX-1-mediated PGE2 production in arachidonic acid-stimulated mouse J774 cells at 0.1 uM incubated for 15 mins prior to arachidonic acid-challenge by radioimmunoassay. The format is cell-based. The procedure, abridged: (§2)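 J774 murine macrophages grown in DMEM with 10% FBS and allowed to adhere for 2 h at 37 °C. Where inhibition exceeded 50%, 0.01–1 μM was also tested. Supernatant PGE2 was measured by RIA as % inhibition versus control, in triplicate wells over three experiments. IC50 came from a sigmoidal variable-slope fit.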

In assay [4] the target is T1, Prostaglandin G/H synthase 1 (Mus musculus). The assay is described as follows: Inhibition of COX-1-mediated PGE2 production in arachidonic acid-stimulated mouse J774 cells at 1 uM incubated for 15 mins prior to arachidonic acid-challenge by radioimmunoassay. The assay is classed as cell-based. The gist of the method: as §2
Assay [5] shares this target. As to the kind of experiment: Inhibition of COX-1-mediated PGE2 production in arachidonic acid-stimulated mouse J774 cells at 10 uM incubated for 15 mins prior to arachidonic acid-challenge by radioimmunoassay. The format is cell-based. The gist of the method:
as §2

Assay [6] has as its target T2, Prostaglandin G/H synthase 1 (Mus musculus, UniProt P22437).
T2 sequence (P22437 whole entry): T1 sequence (whole entry)
As to the kind of experiment: Inhibition of COX-1-mediated PGE2 production in arachidonic acid-stimulated mouse J774 cells incubated for 15 mins prior to arachidonic acid-challenge by radioimmunoassay. The format is cell-based. The gist of the method:
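J774 murine macrophages grown in DMEM with 10% FBS and allowed to adhere for 2 h at 37 °C. Cells were pretreated with compound at 10 μM for 15 min, then given 15 μM arachidonic acid for 30 min at 37 °C. Where inhibition exceeded 50%, 0.01–1 μM was also tested. Supernatant PGE2 was measured by RIA as % inhibition versus control, in triplicate wells over three experiments. IC50 came from a sigmoidal variable-slope fit.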

Assay [7] concerns the target T3, Prostaglandin G/H synthase 2 (Mus musculus, UniProt Q05769).
T3 sequence (Q05769 whole entry): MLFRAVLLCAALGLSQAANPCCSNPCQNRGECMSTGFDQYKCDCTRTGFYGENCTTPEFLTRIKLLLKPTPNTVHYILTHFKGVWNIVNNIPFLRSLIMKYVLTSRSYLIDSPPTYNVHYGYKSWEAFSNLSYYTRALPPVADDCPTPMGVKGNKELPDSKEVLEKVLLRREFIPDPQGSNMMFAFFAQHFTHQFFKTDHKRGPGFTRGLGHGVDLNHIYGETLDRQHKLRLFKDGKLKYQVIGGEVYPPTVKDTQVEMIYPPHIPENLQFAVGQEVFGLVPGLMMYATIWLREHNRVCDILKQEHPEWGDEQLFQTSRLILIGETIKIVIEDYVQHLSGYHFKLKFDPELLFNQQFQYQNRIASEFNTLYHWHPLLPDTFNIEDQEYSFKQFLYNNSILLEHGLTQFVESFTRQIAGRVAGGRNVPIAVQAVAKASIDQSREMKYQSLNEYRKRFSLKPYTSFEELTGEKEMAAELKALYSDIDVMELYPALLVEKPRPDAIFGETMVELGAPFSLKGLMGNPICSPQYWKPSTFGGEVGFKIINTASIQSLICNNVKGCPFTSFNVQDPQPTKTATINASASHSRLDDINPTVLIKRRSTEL
The assay is described as follows: Inhibition of COX-2-mediated PGE2 production in LPS-stimulated mouse J774 cells after 24 hrs by radioimmunoassay. The format is cell-based.

The next assay relates to J774. As to the kind of experiment: Selectivity ratio of IC50 for COX1 in mouse J774 cells to IC50 for COX2 in mouse J774 cells. The assay is classed as cell-based. The procedure, abridged:
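Ratio of J774 IC50s, COX-1 over COX-2. For COX-1, cells were pretreated with compound for 15 min, then given 15 μM arachidonic acid for 30 min at 37 °C. For COX-2, cells received E. coli LPS 10 μg/mL for 24 h with compound at 0.01–10 μM. PGE2 was measured by RIA in triplicate wells over three experiments. IC50 came from a sigmoidal fit.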

In assay [8] the test system is Aorta. As to the kind of experiment: Vasorelaxation activity against KCl-induced contraction in isolated Wistar rat thoracic endothelium-denulated aortic rings. The assay is classed as functional, tissue-based. The procedure, abridged:
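Endothelium-denuded thoracic aortic rings from male Wistar rats (250−350 g); denudation confirmed by <10% relaxation to 10 μM ACh. Rings precontracted with 30 mM KCl; compound added at 3-fold increasing concentrations, 1 nM to 10 μM. Isometric tension recorded. Emax given as % of KCl tone; pIC50 derived. Mean ± standard error of 6−10 experiments; repeated with 1 μM ODQ.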

The test system of assay [9] is Aorta. As to the kind of experiment: Vasorelaxation activity against KCl-induced contraction in isolated Wistar rat thoracic endothelium-denulated aortic rings in the presence of guanylate cyclase inhibitor ODQ. The assay is classed as functional, tissue-based. The procedure, abridged:
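Thoracic aortic rings from male Wistar rats (250–350 g), endothelium removed by rubbing; rings relaxing ≥10% to ACh 10 μM on KCl 30 mM tone were discarded. ODQ 1 μM was incubated, then rings were contracted with KCl 30 mM and given 3-fold increasing concentrations of 1 nM–10 μM.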

Another assay deals with Mus musculus. The assay is described as follows: Analgesic activity in Swiss albino mouse abdominal constriction model assessed as reduction in acetic acid-induced writhing response for 10 mins at 20 to 40 mg/kg, po administered 30 mins prior to acetic acid-challenge measured after 5 mins relative to vehicle-treated control. The format is functional, organism-based. Particulars: Abdomen. The procedure, abridged:
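Male Swiss albino mice (23−25 g); 0.6% acetic acid (10 mL/kg) injected ip. Stretching movements counted for 10 min, starting 5 min after administration. Oral doses in carboxymethylcellulose (CMC) vehicle, compared with vehicle-treated mice.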

Assay [10] deals with Rattus norvegicus. As to the kind of experiment: Antiinflammatory activity against carrageenan-induced paw edema in Sprague-Dawley rat assessed as paw weight at 20 mg/kg, po administered 4 hrs post challenge measured after 30 mins (reference value: 62.5+/-3.1 g). The assay is classed as functional.
The subject of assay [11] is Rattus norvegicus. As to the kind of experiment: Antiinflammatory activity against carrageenan-induced paw edema in Sprague-Dawley rat assessed as paw weight at 20 mg/kg, po administered 4 hrs post challenge measured after 60 mins (reference value: 62.5+/-3.1 g). The format is functional.
Assay [12] concerns Rattus norvegicus. As to the kind of experiment: Antiinflammatory activity against carrageenan-induced paw edema in Sprague-Dawley rat assessed as paw weight at 20 mg/kg, po administered 4 hrs post challenge measured after 120 mins (reference value: 62.5+/-3.1 g). The assay is classed as functional.
The subject of assay [13] is Rattus norvegicus. The assay is described as follows: Antiinflammatory activity against carrageenan-induced paw edema in Sprague-Dawley rat assessed as paw weight at 40 mg/kg, po administered 4 hrs post challenge measured after 30 mins (reference value: 63.2+/-3.3 g). The assay is classed as functional.
For assay [14], the system named is Rattus norvegicus. As to the kind of experiment: Antiinflammatory activity against carrageenan-induced paw edema in Sprague-Dawley rat assessed as paw weight at 40 mg/kg, po administered 4 hrs post challenge measured after 60 mins (reference value: 63.2+/-3.3 g). The assay is classed as functional.
Assay [15] deals with Rattus norvegicus. The assay is described as follows: Antiinflammatory activity against carrageenan-induced paw edema in Sprague-Dawley rat assessed as paw weight at 40 mg/kg, po administered 4 hrs post challenge measured after 120 mins (reference value: 63.2+/-3.3 g). The assay is classed as functional.
Assay [16] relates to Rattus norvegicus. The assay is described as follows: Antiinflammatory activity against carrageenan-induced paw edema in Sprague-Dawley rat assessed as paw weight at 20 mg/kg, po administered 4 hrs post challenge measured after 30 mins (reference value: 62.6+/-3.1 g). The assay is classed as functional.
Assay [17] deals with Rattus norvegicus. The assay is described as follows: Antiinflammatory activity against carrageenan-induced paw edema in Sprague-Dawley rat assessed as paw weight at 20 mg/kg, po administered 4 hrs post challenge measured after 60 mins (reference value: 62.6+/-3.1 g). The format is functional.
The test system of assay [18] is Rattus norvegicus. The assay is described as follows: Antiinflammatory activity against carrageenan-induced paw edema in Sprague-Dawley rat assessed as paw weight at 20 mg/kg, po administered 4 hrs post challenge measured after 120 mins (reference value: 62.6+/-3.1 g). The assay is classed as functional.
Assay [19] has as its system Rattus norvegicus. As to the kind of experiment: Antiinflammatory activity against carrageenan-induced paw edema in Sprague-Dawley rat assessed as paw weight at 40 mg/kg, po administered 4 hrs post challenge measured after 30 mins (reference value: 61.3+/-3.0 g). The assay is classed as functional.
For assay [20], the system named is Rattus norvegicus. As to the kind of experiment: Antiinflammatory activity against carrageenan-induced paw edema in Sprague-Dawley rat assessed as paw weight at 40 mg/kg, po administered 4 hrs post challenge measured after 60 mins (reference value: 61.3+/-3.0 g). The assay is classed as functional.
Assay [21] has as its system Rattus norvegicus. As to the kind of experiment: Antiinflammatory activity against carrageenan-induced paw edema in Sprague-Dawley rat assessed as paw weight at 40 mg/kg, po administered 4 hrs post challenge measured after 120 mins (reference value: 61.3+/-3.0 g). The format is functional.
Assay [22] concerns Rattus norvegicus. The assay is described as follows: Antiinflammatory activity against carrageenan-induced paw edema in Sprague-Dawley rat assessed as paw weight at 10 mg/kg, po administered 4 hrs post challenge measured after 30 mins (reference value: 61.5+/-3.4 g). The format is functional.
Assay [23] has as its system Rattus norvegicus. The assay is described as follows: Antiinflammatory activity against carrageenan-induced paw edema in Sprague-Dawley rat assessed as paw weight at 10 mg/kg, po administered 4 hrs post challenge measured after 60 mins (reference value: 61.5+/-3.4 g). The format is functional.
In assay [24] the test system is Rattus norvegicus. As to the kind of experiment: Antiinflammatory activity against carrageenan-induced paw edema in Sprague-Dawley rat assessed as paw weight at 10 mg/kg, po administered 4 hrs post challenge measured after 120 mins (reference value: 61.5+/-3.4 g). The assay is classed as functional.
Assay [25] has as its system Rattus norvegicus. The assay is described as follows: Antiinflammatory activity against carrageenan-induced edema in Sprague-Dawley rat assessed as right hind paw volume at 10 mg/kg, po administered 4 hrs post challenge measured after 60 mins. The format is functional. The procedure, abridged:
as §1

With `Cc1c(CC(=O)OCCCO[N+](=O)[O-])cc(-c2ccc(S(C)(=O)=O)cc2)n1-c1cccc(F)c1`, the Activity was 2.05 mL in the assay on Rattus norvegicus [1]; 1.96 mL in the assay on Rattus norvegicus [2]; 43.2 g in the assay with Rattus norvegicus [10]; 45.1 g with Rattus norvegicus [11]; 40.7 g in the assay on Rattus norvegicus [12]; 45.5 g in the assay on Rattus norvegicus [13]. Further, the Activity is 44.9 g in the assay with Rattus norvegicus [14] and 36.8 g with Rattus norvegicus [15]. The inhibition in assay [3] turned out to be 20%; in [4], 50%; in [5], 75%. The pIC50 in assay [6] was 5.96; in assay [7], 8.14; in the assay with Aorta [8], less than 5.00. Also, the Ratio IC50 with J774 was 151. For the same compound, the Emax in the assay on Aorta [8] was found to be 39%. The outcome in the assay on Aorta [9] and with Mus musculus was inactive.

As for `Cc1c(CC(=O)OCCCO)cc(-c2ccc(S(C)(=O)=O)cc2)n1-c1cccc(F)c1`, the inhibition in assay [5] was found to be 0%. This compound also had a pIC50 in assay [6] of less than 5.00. The Ratio IC50 in the assay with J774 is greater than 435. Besides, in the assay with Mus musculus, the result was inactive. Further, the Activity in the assay with Rattus norvegicus [16] amounted to 41.2 g; with Rattus norvegicus [17], 45.8 g; in the assay with Rattus norvegicus [18] it was 36.4 g; with Rattus norvegicus [19], 43.1 g; in the assay on Rattus norvegicus [20], 48.8 g; in the assay on Rattus norvegicus [21] it was 44.4 g.

On to `Cc1ccc(-c2cc(C(F)(F)F)nn2-c2ccc(S(N)(=O)=O)cc2)cc1` [CELECOXIB], for which the Activity with Rattus norvegicus [22] came to 54.3 g; with Rattus norvegicus [23], 57.1 g; in the assay with Rattus norvegicus [24], 54.9 g; in the assay with Rattus norvegicus [25], 1.36 mL.
